One may read the IC50 as the point on the concentration scale where inhibition reaches its midpoint. For orientation: Ki means the equilibrium dissociation constant of an inhibitor or competing ligand from its target. The low end stands for tighter binding, the high end for weaker binding.

The source of these data is ChEMBL document CHEMBL4261631, “Synthetic thiosemicarbazones as a new class of Mycobacterium tuberculosis protein tyrosine phosphatase A inhibitors” (Bioorg Med Chem, 2018).

Experiment [1] deals with Tyrosine-protein phosphatase YopH (Yersinia enterocolitica, UniProt P15273). The experiment in a line: Inhibition of recombinant Yersinia enterocolitica YopH using p-nitrophenyl phosphate as substrate preincubated for 10 mins followed by substrate addition and measured every minute for 10 mins by UV-VIS spectrophotometric analysis.
Chain of Tyrosine-protein phosphatase YopH (P15273 whole entry): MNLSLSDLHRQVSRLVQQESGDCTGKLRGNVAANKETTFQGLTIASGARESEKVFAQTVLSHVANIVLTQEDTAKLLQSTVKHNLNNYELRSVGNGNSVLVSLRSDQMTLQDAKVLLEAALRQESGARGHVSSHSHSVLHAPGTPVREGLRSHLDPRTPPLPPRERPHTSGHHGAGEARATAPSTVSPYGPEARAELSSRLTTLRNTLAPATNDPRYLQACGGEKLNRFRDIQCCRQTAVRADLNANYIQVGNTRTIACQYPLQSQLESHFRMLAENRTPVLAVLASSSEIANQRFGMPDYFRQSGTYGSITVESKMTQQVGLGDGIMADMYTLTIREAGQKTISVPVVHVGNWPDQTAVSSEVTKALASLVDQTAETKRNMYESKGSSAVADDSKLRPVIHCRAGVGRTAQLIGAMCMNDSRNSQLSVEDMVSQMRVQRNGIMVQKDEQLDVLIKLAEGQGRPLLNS
Experiment [2] is described as follows: Selectivity index, ratio of IC50 for recombinant human Ptp1B to IC50 for recombinant Mycobacterium tuberculosis PtpA. A digest of the protocol:
(§1)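 Selectivity index calculated as IC50 for PtpB, LYP, PTP-PEST or PTP1B divided by IC50 for PtpA. Both IC50 values come from pNPP hydrolysis at 37 °C with 10 min enzyme–inhibitor premix and A410 readout, using 0.5–50 µM inhibitor.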

Experiment [3] in a line: Selectivity index, ratio of IC50 for recombinant human PTP-PEST to IC50 for recombinant Mycobacterium tuberculosis PtpA. Put shortly: as §1
The target of experiment [4] is T1, Low molecular weight protein-tyrosine phosphatase A (Mycobacterium tuberculosis, UniProt P9WIA1).
T1 sequence (P9WIA1 whole entry): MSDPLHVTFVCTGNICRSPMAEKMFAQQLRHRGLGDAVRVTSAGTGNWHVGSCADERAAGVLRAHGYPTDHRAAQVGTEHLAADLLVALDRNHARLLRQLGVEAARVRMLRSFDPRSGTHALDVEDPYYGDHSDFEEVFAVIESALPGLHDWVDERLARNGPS
The experiment in a line: Inhibition of recombinant Mycobacterium tuberculosis PtpA using p-nitrophenyl phosphate as substrate preincubated for 10 mins followed by substrate addition and measured every minute for 10 mins by UV-VIS spectrophotometric analysis. A digest of the protocol: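 Recombinant Mtb PtpA at 50 nM in 20 mM imidazole pH 7.0, premixed with inhibitor (0.5–50 µM, DMSO ≤4% v/v) 10 min at 37 °C. Started with 10 mM pNPP. A410 read each min for 10 min at 37 °C. Residual activity from 7 min minus 2 min absorbance versus no-inhibitor wells. IC50 by linear regression of % inhibition versus concentration. Triplicate, mean ± SD of three experiments.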

For experiment [5], the target named is T2, Phosphotyrosine protein phosphatase (Mycobacterium tuberculosis, UniProt A0A045ISB3).
T2 sequence (A0A045ISB3 whole entry): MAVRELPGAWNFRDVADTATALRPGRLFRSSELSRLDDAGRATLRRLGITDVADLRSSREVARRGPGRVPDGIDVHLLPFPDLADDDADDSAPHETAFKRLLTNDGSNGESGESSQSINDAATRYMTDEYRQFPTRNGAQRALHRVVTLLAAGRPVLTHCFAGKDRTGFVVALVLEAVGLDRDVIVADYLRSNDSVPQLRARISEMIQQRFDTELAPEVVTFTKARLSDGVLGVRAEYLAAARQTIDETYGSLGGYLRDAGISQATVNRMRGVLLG
The experiment in a line: Inhibition of recombinant Mycobacterium tuberculosis PtpB using p-nitrophenyl phosphate as substrate preincubated for 10 mins followed by substrate addition and measured every minute for 10 mins by UV-VIS spectrophotometric analysis. A digest of the protocol:
(§2)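 Recombinant PTP at PtpB 50 nM, LYP 169 nM, PTP-PEST 205 nM or PTP1B 38 nM, in 20 mM imidazole pH 7.0. Inhibitor (0.5–50 µM, DMSO ≤4% v/v) premixed with enzyme 10 min at 37 °C. Started with 10 mM pNPP. A410 each min for 10 min. Activity from 7 min minus 2 min. IC50 by linear regression. Triplicate.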

Experiment [6] concerns Mycobacterium tuberculosis. The experiment in a line: Selectivity index, ratio of IC50 for recombinant Mycobacterium tuberculosis PtpB to IC50 for recombinant Mycobacterium tuberculosis PtpA. A digest of the protocol:
as §1

Experiment [7] addresses T3, Tyrosine-protein phosphatase non-receptor type 12 (Homo sapiens, UniProt Q05209).
T3 sequence (Q05209 whole entry): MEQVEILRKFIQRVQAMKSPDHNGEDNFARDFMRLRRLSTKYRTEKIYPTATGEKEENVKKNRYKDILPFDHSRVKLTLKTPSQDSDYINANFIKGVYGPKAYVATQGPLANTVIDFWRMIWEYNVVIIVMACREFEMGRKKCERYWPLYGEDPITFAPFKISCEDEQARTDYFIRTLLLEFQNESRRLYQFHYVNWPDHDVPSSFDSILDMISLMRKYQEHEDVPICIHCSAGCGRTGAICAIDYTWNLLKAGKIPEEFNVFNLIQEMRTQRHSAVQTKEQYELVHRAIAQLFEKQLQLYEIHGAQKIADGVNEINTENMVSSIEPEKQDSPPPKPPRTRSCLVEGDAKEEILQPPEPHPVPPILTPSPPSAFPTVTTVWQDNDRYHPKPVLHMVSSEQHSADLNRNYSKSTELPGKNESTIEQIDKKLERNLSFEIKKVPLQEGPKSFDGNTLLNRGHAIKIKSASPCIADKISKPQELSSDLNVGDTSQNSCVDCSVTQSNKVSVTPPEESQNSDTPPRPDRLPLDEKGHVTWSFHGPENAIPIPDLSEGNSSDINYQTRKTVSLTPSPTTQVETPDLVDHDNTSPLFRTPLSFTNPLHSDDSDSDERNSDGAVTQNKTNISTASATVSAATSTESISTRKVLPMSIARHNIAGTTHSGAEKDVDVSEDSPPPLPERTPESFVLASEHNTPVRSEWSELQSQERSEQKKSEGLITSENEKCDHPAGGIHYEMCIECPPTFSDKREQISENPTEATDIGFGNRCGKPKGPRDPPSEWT
Briefly: Inhibition of recombinant human PTP-PEST using p-nitrophenyl phosphate as substrate preincubated for 10 mins followed by substrate addition and measured every minute for 10 mins by UV-VIS spectrophotometric analysis. Put shortly:
as §2

Experiment [8] has as its target T1, Low molecular weight protein-tyrosine phosphatase A. The experiment in a line: Non-competitive inhibition of Mycobacterium tuberculosis PtpA using p-nitrophenyl phosphate as substrate by Michaelis-Menten plot analysis. A digest of the protocol: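 Mtb PtpA-catalysed pNPP hydrolysis with pNPP varied 0.2–20 mM at each of three inhibitor concentrations. Rates expressed as specific activity (µmol pNPP min-1 mg-1). Vmax and Km fitted to Michaelis–Menten equation. Ki from non-linear fits to competitive or non-competitive inhibition equation, at least three independent experiments.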

The target of experiment [9] is T4, Tyrosine-protein phosphatase non-receptor type 1 (Homo sapiens, UniProt P18031).
T4 sequence (P18031 whole entry): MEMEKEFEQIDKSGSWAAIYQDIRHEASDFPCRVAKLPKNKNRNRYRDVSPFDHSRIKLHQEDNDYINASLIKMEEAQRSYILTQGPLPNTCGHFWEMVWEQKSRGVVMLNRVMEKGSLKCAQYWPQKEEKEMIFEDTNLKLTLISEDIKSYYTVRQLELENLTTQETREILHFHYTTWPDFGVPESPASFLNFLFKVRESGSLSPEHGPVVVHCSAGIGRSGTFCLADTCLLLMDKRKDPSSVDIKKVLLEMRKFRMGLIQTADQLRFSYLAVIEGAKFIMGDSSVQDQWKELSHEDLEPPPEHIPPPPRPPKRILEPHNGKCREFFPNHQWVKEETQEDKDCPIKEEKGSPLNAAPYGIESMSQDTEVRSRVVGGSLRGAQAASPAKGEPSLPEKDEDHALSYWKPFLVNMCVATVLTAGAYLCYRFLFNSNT
The experiment in a line: Inhibition of recombinant human Ptp1B using p-nitrophenyl phosphate as substrate preincubated for 10 mins followed by substrate addition and measured every minute for 10 mins by UV-VIS spectrophotometric analysis. A digest of the protocol: as §2

Experiment [10] in a line: Selectivity index, ratio of IC50 for recombinant human LYP to IC50 for recombinant Mycobacterium tuberculosis PtpA. Put shortly: as §1

Where only a bound is given, the exact number is not on record here.

Turning to `O=[N+]([O-])c1ccc(/C=N/NC(=S)Nc2cccc3ccccc23)cc1`, the IC50 in [1] was 7.1 µM; in experiment [4], 9.5 µM; in [5] it was 18.4 µM; in experiment [7] it was above 50 µM; in experiment [9] it was 17 µM. Also, the Ratio IC50 in experiment [2] is 1.8; in [3] it was above 5.3; in experiment [6], 1.9; in experiment [10], above 5.3. The affinity in experiment [8], expressed as Ki, was 1.2 µM.

`S=C(N/N=C/c1ccc(-c2ccccc2)cc1)Nc1cccc2ccccc12`: the IC50 in [1] is 6.5 µM; in experiment [4], 7.4 µM; in experiment [5], 17.6 µM; in experiment [7], above 50 µM; in [9], above 50 µM. Moreover, the Ratio IC50 in experiment [2] is above 6.8; in experiment [3] it was above 6.8; in [6], 2.4; in experiment [10] it was above 6.8. The same compound had a Ki in [8] of 5.6 µM.

In the case of `Cc1ccc(NC(=S)N/N=C/c2ccc(-c3cc(C(F)(F)F)ccc3Cl)o2)cc1`, the IC50 in [1] is 6.9 µM; in [4], 9.1 µM; in experiment [5] it was 30.3 µM; in experiment [7], above 50 µM; in [9], 38.2 µM. The Ratio IC50 in [2] was 4.2; in [3] it was above 5.5; in experiment [6], 3.3; in experiment [10], above 5.5.

As for `FC(F)(F)c1ccc(Cl)c(-c2ccc(/C=N/NC(=S)Nc3cccc4ccccc34)o2)c1`, the IC50 is 2.6 µM in experiment [1]; 2.9 µM in [4]; 6.2 µM in experiment [5]; 15.7 µM in [7]; 9.4 µM in experiment [9]. Moreover, the Ratio IC50 is 3.2 in experiment [2], 5.4 in [3], 2.1 in [6] and above 10.3 in [10]. In addition, the Ki in [8] was found to be 1.7 µM.
